pKi: −log10 of the molar value.

Data set [1] is described as follows: AUC(infinity) in mouse plasma at 5 mg/kg, ip measured after 24 hrs. It is filed as ADME, organism-based. Set-up: dose 5 mg/kg, time 24 hrs, route ip. The note with it: in vivo. Summed up: (§1)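 Discrete mouse study, single intraperitoneal dose of 5 mg/kg in 10% DMSO/10% Cremophor EL/30% PEG400/50% water. Plasma and brain concentrations followed over 24 h. Parameters estimated by non-compartmental analysis.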

Data set [2] in a line: Tmax in mouse plasma at 5 mg/kg, ip measured after 24 hrs. It is filed as ADME, organism-based. As to conditions: in vivo. In outline:
as §1

Data set [3] can be described thus: Ratio of free drug concentration in mouse brain to plasma at 5 mg/kg, ip measured after 5 hrs. As to conditions: read-out: K(p,uu,brain). Format: ADME, organism-based. In outline: (§2)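 Mice received 5 mg/kg IP in 10% DMSO/10% Cremophor EL/30% PEG400/50% water. Kp,uu is free brain over free plasma concentration at 1 h and 5 h. Free levels are corrected with unbound fractions measured in mouse plasma protein binding and in mouse brain homogenate binding.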

Data set [4] concerns the target T1, Sigma non-opioid intracellular receptor 1 (Homo sapiens, UniProt Q99720). Description: Binding affinity to sigma 1 receptor in human Jurkat cells. It is filed as cell-based.
Data set [5] is described as follows: Tmax in mouse brain at 5 mg/kg, ip measured after 24 hrs. Format: ADME, organism-based. The note with it: in vivo. In outline:
as §1

Data set [6] can be described thus: AUC(infinity) in mouse brain at 5 mg/kg, ip measured after 24 hrs. It is filed as ADME, organism-based. Set-up: dose 5 mg/kg, time 24 hrs, route ip. In outline:
as §1

Data set [7] is described as follows: Cmax in mouse brain at 5 mg/kg, ip measured after 24 hrs. Format: ADME, organism-based. Set-up: time 24 hrs, dose 5 mg/kg, route ip. In outline: as §1
The nature of data set [8]: Ratio of total drug concentration in mouse brain to plasma at 5 mg/kg, ip measured after 5 hrs. It is filed as ADME, organism-based. In outline:
(§3)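 Mice received 5 mg/kg IP in 10% DMSO/10% Cremophor EL/30% PEG400/50% water. Kp is total brain concentration divided by total plasma concentration, taken at 1 h and 5 h post-dose.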

Data set [9] can be described thus: Ratio of free drug concentration in mouse brain to plasma at 5 mg/kg, ip measured after 1 hr. Format: ADME, organism-based. In outline:
as §2

The nature of data set [10]: Mean residence time in mouse plasma at 5 mg/kg, ip measured after 24 hrs. Format: ADME, organism-based. The note with it: in vivo. Summed up: as §1
A short description of data set [11]: Half life in mouse plasma at 5 mg/kg, ip measured after 24 hrs. It is filed as ADME, organism-based. As to conditions: in vivo. In outline: as §1
Data set [12] in a line: Cmax in mouse plasma at 5 mg/kg, ip measured after 24 hrs. Format: ADME, organism-based. The arrangement: dose 5 mg/kg, time 24 hrs, route ip. The note with it: in vivo. Summed up: as §1
For the next data set, the target named is T2, D(4) dopamine receptor (Homo sapiens, UniProt P21917).
T2 sequence (P21917 whole entry): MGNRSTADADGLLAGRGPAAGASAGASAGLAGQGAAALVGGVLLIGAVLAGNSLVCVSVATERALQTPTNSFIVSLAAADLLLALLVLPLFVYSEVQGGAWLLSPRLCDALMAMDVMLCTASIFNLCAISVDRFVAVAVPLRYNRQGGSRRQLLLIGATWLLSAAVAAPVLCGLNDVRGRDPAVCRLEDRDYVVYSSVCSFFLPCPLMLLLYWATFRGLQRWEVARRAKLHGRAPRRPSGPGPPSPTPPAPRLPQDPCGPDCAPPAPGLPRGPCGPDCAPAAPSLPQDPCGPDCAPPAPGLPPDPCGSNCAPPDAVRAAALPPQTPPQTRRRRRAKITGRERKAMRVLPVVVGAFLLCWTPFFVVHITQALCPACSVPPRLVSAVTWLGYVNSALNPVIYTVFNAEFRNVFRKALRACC
Nature of the data set: Displacement of [3H]N-methylspiperone from D4 receptor in HEK293 cell membrane. It is filed as cell membranes. The note with it: read-out: Ki. On the technique in general: Loss of bound radioactivity is the signal in a displacement assay; it reports binding, not function.

The target of data set [13] is T1, Sigma non-opioid intracellular receptor 1. Nature of the data set: Displacement of [3H] Pentazocine from sigma 1 receptor in HEK293 cell membrane. The note with it: read-out: Ki. Format: cell membranes.
A short description of data set [14]: Mean residence time in mouse brain at 5 mg/kg, ip measured after 24 hrs. It is filed as ADME, organism-based. As to conditions: in vivo. Summed up:
as §1

Data set [15] in a line: Half life in mouse brain at 5 mg/kg, ip measured after 24 hrs. Format: ADME, organism-based. As to conditions: in vivo. Summed up: as §1
In another data set the target is D(1A) dopamine receptor (Homo sapiens, UniProt P21728). Description: Displacement of [3H]SCH23390 from D1 receptor in HEK293 cell membrane assessed as inhibition constant. It is filed as cell membranes. Summed up:
(§4)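 Competitive radioligand binding in membranes harvested from HEK293 cells, with one radioligand per target: [3H]N-methylspiperone for D2, D3 and D4; [3H]SCH23390 for D1 and D5; [3H]pentazocine for σ1; [3H]DTG for σ2. Ki derived from inhibition of binding, each run in triplicate.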

The nature of data set [16]: Ratio of total drug concentration in mouse brain to plasma at 5 mg/kg, ip measured after 1 hr. It is filed as ADME, organism-based. In outline:
as §3

In data set [17] the target is Sigma intracellular receptor 2 (Homo sapiens, UniProt Q5BJF2). Description: Displacement of [3H]DTG from sigma-2 receptor in HEK293 cell membrane assessed as inhibition constant. It is filed as cell membranes. In outline: as §4
Sequence of Sigma intracellular receptor 2 (Q5BJF2 whole entry): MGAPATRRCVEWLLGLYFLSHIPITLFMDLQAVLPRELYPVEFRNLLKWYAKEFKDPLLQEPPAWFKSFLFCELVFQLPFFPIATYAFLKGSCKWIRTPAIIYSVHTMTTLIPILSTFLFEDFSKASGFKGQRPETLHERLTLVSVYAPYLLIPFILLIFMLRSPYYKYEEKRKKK

T1 sequence (Q99720 whole entry): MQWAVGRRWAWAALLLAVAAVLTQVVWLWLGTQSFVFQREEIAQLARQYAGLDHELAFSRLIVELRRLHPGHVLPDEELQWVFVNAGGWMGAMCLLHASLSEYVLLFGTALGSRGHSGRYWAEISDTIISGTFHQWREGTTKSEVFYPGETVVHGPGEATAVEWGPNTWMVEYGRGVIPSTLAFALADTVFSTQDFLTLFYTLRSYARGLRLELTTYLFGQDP
Sequence of D(1A) dopamine receptor (P21728 whole entry): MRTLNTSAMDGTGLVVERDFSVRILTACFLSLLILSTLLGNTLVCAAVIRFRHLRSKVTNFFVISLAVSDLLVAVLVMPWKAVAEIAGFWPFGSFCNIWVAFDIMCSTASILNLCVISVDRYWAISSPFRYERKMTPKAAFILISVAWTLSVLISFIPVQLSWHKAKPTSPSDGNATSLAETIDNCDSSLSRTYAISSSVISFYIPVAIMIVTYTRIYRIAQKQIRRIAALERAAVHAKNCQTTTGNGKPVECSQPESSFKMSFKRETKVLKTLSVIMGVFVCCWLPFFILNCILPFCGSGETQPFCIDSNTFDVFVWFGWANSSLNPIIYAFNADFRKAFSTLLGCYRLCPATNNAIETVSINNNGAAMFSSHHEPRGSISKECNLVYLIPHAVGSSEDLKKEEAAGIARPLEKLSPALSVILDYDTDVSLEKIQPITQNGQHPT

The term AUC denotes the area under the concentration-time curve, a measure of exposure. The low end stands for low exposure, the high end for high exposure. For orientation: Tmax means the time from dosing to the highest level. In general, pKi refers to the Ki on a negative log10 scale, so that one unit is a factor of ten. By AUC(0-inf) is commonly meant the area under the concentration-time curve extrapolated to infinity. Read a low AUC(0-inf) as less exposure. In general, Cmax refers to the highest concentration seen after dosing. The term Kp denotes the ratio of the level in a tissue or fluid to that in plasma or blood. For orientation: MRT means the average time that molecules of a dose stay in the body. Turning to `Fc1cc(COC2CCN(Cc3ccc4[nH]cnc4c3)CC2)ccc1Cl`, the area under the curve (AUC) in data set [1] came to 2225 ng·h/mL. In addition, the Tmax in data set [2] turned out to be 40.2 min; in data set [5] it was 1.67 h. Moreover, the Kp uu at 5 h in [3] is 4.88. Also, the pKi was 8.41 in data set [4]; 5.94 on D(4) dopamine receptor; 8.51 in data set [13]; below 5.00 on D(1A) dopamine receptor; 7.15 in data set [17]. In data set [6], this molecule yielded a total exposure AUC(0-inf) of 13900 ng·h/mL. The Cmax in data set [7] amounted to 1890 ng/mL; in data set [12] it was 401 ng/mL. The Kp at 5 h in data set [8] came to 2.4. In data set [9], the “K(p,uu,brain)” value is 2.43. Moreover, the MRT in data set [10] is 4.54 h; in data set [14], 8.3 h. In addition, the t1/2 in data set [11] is 3.68 h; in data set [15], 6.88 h. Further, the Kp in data set [16] was determined as 4.94.

(Values after ChEMBL document CHEMBL5247621, “From dopamine 4 to sigma 1: Synthesis, SAR and biological characterization of a piperidine scaffold of σ1 modulators” (Eur J Med Chem, 2022).)
